Bioassay records as filed in PubChem BioAssay.
CAL PDZ FP-1: blocks peptide binding to human CAL PDZ domain | AID 504414 | purified CAL PDZ, TMR-peptide fluorescence polarization, 1 h | Q9HD26 | inhibition, % at 20 µM | 0.02% of 330,000 active;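 active means highest replicate inhibition of at least 40%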
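Material – purified CerCALP PDZ construct · Detection – FP readout, S and P plane fluorescence · Measure – percent inhibition from loss of millipolarization · Controls – unlabelled peptide for full inhibition, DMSO wells as neutral · Probe or stimulus – TMR-labelled reporter peptide T*-PRC34 bound in PDZ groove · Times – 1 h at RT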
dFosB act-1: activators of mouse delta FosB homodimer; purified delta FosB, TAMRA-CDK5 oligo fluorescence polarization; percent of positive-control signal above neutral wells; activation, % at 25 µM; AID 493131; P13346; 0.99% of 340,000 active;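 active means mean activation above about 17%, with every replicate also reaching it, limit read from the data, passing the limit was not always enough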
Target sequence (P13346 whole entry, looked up): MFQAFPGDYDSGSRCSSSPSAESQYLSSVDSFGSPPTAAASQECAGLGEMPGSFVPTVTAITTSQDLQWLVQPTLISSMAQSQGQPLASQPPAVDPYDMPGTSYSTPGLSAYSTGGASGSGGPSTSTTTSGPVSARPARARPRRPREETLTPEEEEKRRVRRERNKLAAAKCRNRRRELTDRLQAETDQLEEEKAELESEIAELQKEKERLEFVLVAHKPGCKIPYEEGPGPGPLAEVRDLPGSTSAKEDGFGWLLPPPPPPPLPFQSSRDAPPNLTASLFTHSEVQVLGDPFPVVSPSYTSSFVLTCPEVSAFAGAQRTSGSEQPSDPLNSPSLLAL
SR-BI HDL uptake: blocks mouse SR-BI lipid uptake from DiI-HDL. AID 488896. ldlA[mSR-BI] CHO cells, DiI-HDL uptake fluorescence, 3 h. Q61009. 0.96% of 320,000 active. inhibition, % at 12.5 µM;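 active means mean replicate inhibition of at least 70% and a set share of replicates each scoring 70 or more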
SR-BI uptake up: SR-BI HDL lipid transfer activation. CHO ldlA[mSR-BI] cells, DiI-HDL uptake fluorescence, 3 h; 100 = double the neutral-control signal. activation, % at 12.5 µM. 0.096% of 320,000 active. AID 504775;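 active means mean replicate activation of at least 60% and every replicate at or above 60%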
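Test system: SR-BI-overexpressing, LDLR-lacking CHO cells; Medium: Ham's F12 with 0.5% BSA, HEPES 25 mM, pH 7.4; Schedule: 3 h, 37 °C; Technique: bottom-read fluorescence, 550/595 nm.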
CAL PDZ FP-2: blocks peptide binding to the human CAL PDZ domain | AID 602252 | purified CAL PDZ, TMR-peptide fluorescence polarization, 1 h | inhibition, % at 24.9 µM | 0.92% of 300,000 active;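 active means mean inhibition of at least 30% with at least half of replicates also reaching 30%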
dFosB act-2: activators of mouse delta FosB homodimer DNA binding. shares compounds with dFosB act-1. purified delta FosB, TAMRA-CDK5 oligo fluorescence polarization; normalised: neutral wells 0, positive control 100. activation, % at 24.9 µM. 2,400 tested, under 10 active. AID 588690;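 active means highest replicate activation at or above 34% and every replicate reaching that threshold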;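 further: higher polarization means more probe DNA bound by delta FosB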
Each line names hits and unclear results; the compound was inactive in the other large screens (follow-up assays come after a bar, where shown). This is a sample that favours compounds with a hit; in the whole collection about 2.8% have one here.

COc1ccccc1CNC(=O)COC(=O)c1cc(=O)c2ccccc2o1	none (no result: CAL PDZ FP-2)
COc1cccc(C(=O)NNC(=O)c2ccccc2)c1	none
O=C1CC(C(=O)Nc2ccc(Br)cc2)S/C(=N\N=C\c2ccco2)N1 (stereo not drawn)	none
CCOc1ccc(CCN2C(=S)N([C@@H](CC(C)C)CN3CCCC3CN3C(=S)NC[C@@H]3Cc3ccc(O)cc3)C[C@@H]2Cc2ccc(O)cc2)cc1 (stereo partly drawn)	dFosB act-1 51 | dFosB act-2 inactive
COc1ccccc1S(=O)(=O)Cc1ccc(C(=O)NCc2ccccc2)o1	none
CC(=O)c1ccc(NC(=O)c2cccs2)cc1	none (no result: CAL PDZ FP-2)
CCC(CC)NC(=O)C1CCN(S(=O)(=O)c2cccs2)CC1	none (no result: CAL PDZ FP-2)
Cc1ccc2nc(NNC(=O)c3ccc4c(c3)OCCO4)sc2c1	none (no result: CAL PDZ FP-2)
CCOc1ccc2nc(N(CCN(C)C)C(=O)/C=C/c3cccs3)sc2c1	dFosB act-1 31.9 | dFosB act-2 inactive
CCCCNC(=S)N/N=C/c1ccc(OCC(=O)Nc2c(C)cc(C)cc2C)c(OC)c1	dFosB act-1 22 | dFosB act-2 inactive
COc1ccc(S(=O)(=O)N2CCN(C(=O)c3cc(-c4ccccc4OC)n[nH]3)CC2)cc1	none (no result: CAL PDZ FP-2)
COC(=O)[C@H](Cc1ccccc1)NC(=O)C1CCN(C(=O)[C@H](C)NS(=O)(=O)c2ccc(C)cc2)CC1	none
Cc1ccc(NC(=O)CC2S/C(=N/N=C/c3ccco3)NC2=O)cc1Cl (stereo not drawn)	dFosB act-1 33 | dFosB act-2 inactive
COc1ccc(/C=N/n2cnc3c([nH]c4ccc(C)cc43)c2=O)cc1CN1CCCC1	dFosB act-1 42 (no result: SR-BI HDL uptake, SR-BI uptake up) | dFosB act-2 inactive
NS(=O)(=O)c1ccc(NC(=O)C(=O)NCCC(=O)O)cc1	none
Cc1ccc2occ(/C=N/NC(=O)c3ccc(O)cc3)c(=O)c2c1	dFosB act-1 52.2 | dFosB act-2 inactive
Cc1cccc(C(=O)Oc2ccc(/C=N/NC(=O)c3ccc(O)cc3)cc2)c1	dFosB act-1 34.1 | dFosB act-2 inactive
COCC(=O)N1CCC(Oc2ccc(C(=O)N3CCCCC3COC)cc2)CC1 (stereo not drawn)	none
O=C(Nc1ccccc1Cc1ccccc1)C1CC(=O)N(c2ccc3c(c2)OCCO3)C1 (stereo not drawn)	dFosB act-1 36 | dFosB act-2 inactive
O=C1C(Cl)=C(N2CCCC2)C(=O)N1c1ccccc1F	none
Cc1ccc2nc(SCC(=O)Nc3ccc4sc(C)nc4c3)c(C#N)cc2c1	dFosB act-1 25.0 | dFosB act-2 inactive
C[C@H]1NC(=O)[C@@]2(C)[C@H](c3ccccc3)[C@H]3COc4ccccc4[C@@H]3N2C1=O	none
Cc1cc(-c2nnc(SCC(=O)Nc3cccc(Cl)c3)n2N)n[nH]1	dFosB act-1 inconclusive
O=C1Nc2cccnc2N(C(=O)CCl)c2ccccc21	none
COc1cc(-c2ccc3c(=O)c4ccccc4n(C)c3c2)cc(OC)c1OC	dFosB act-1 35 | dFosB act-2 inactive
O=C(Nc1ccc(-c2nnn(CC(=O)N3CCN(C(=O)c4ccco4)CC3)n2)cc1)c1ccc(F)cc1	dFosB act-1 34.8 | dFosB act-2 inactive
COc1ccc(Nc2cc(C)nc(N)n2)cc1	none
Cn1cc(/C=N/NC(=O)c2ccccc2O)c2ccccc21	none
COc1cccc(NC(=S)NC(=O)/C=C/c2ccc(F)cc2)c1	dFosB act-1 34 (no result: CAL PDZ FP-2) | dFosB act-2 inactive
CC(C(=O)OCC(=O)NC1CCCCC1)N1C(=O)c2ccccc2C1=O (stereo not drawn)	none (no result: CAL PDZ FP-2)
CC1CC(C)CN(c2ccc(NS(=O)(=O)c3ccccc3)cc2C(=O)O)C1 (stereo not drawn)	none
O=C(COc1ncnc2ccccc12)Nc1cc([N+](=O)[O-])ccc1Cl	dFosB act-1 21 | dFosB act-2 inactive
Cc1ccc(C(=O)N2CCC3CC2c2cc(-c4ccc5c(c4)OCO5)ccc23)cc1 (stereo not drawn)	none
COc1cccc(OCCNC(=O)Nc2cc(F)c(F)cc2Cl)c1	dFosB act-1 74 | dFosB act-2 inactive
COc1ccc(C(=O)Nc2nnc(S(=O)(=O)Cc3ccccc3)s2)cc1	dFosB act-1 23.1 | dFosB act-2 inactive
Cc1ccc(-c2cc(C(=O)N/N=C/c3c(C)nn(C)c3C)c3ccccc3n2)cc1C	dFosB act-1 42.6, SR-BI HDL uptake 86.3 | dFosB act-2 inactive
Cc1ccc(NC(=O)C/C(N)=N/OC(=O)Nc2cccc(Cl)c2)cc1	none
Cc1noc(C)c1C(=O)OCC(=O)NCCc1ccc(S(N)(=O)=O)cc1	none
COC(=O)c1sc2ccccc2c1NC(=O)c1ccc(S(=O)(=O)N2CC(C)CC(C)C2)cc1 (stereo not drawn)	none
Cc1cc(OCC(=O)Nc2ccccc2C(N)=O)c2c(C)cc(=O)oc2c1	none
CSc1cccc(NC(=O)NCc2cccc(CNC(=O)Nc3cccc(SC)c3)c2)c1	dFosB act-1 25 (no result: SR-BI HDL uptake, SR-BI uptake up) | dFosB act-2 inactive
COC(=O)c1nn(-c2ccccc2)nc1-c1nn(-c2ccccc2)nc1C(=O)OC	dFosB act-1 22.7 | dFosB act-2 inactive
CC1CCc2nc3ccccc3c(C(=O)OCC(=O)N(C)C3CCS(=O)(=O)C3)c2C1 (stereo not drawn)	none
CCC(=O)Nc1ccc(C(=O)CN2C(=O)NC3(CCOc4ccccc43)C2=O)cc1 (stereo not drawn)	none
Cc1cc(C)cc(NC(=O)Cn2nnc(C(=O)NCc3ccc(F)cc3)c2N)c1	dFosB act-1 57.8 | dFosB act-2 inactive
O=C(CSc1nnc(NC(=O)c2ccco2)s1)Nc1ccc(F)cc1	dFosB act-1 19 | dFosB act-2 inactive
CN1/C(=C\C=N\NC(=O)c2ccccc2Br)C(C)(C)c2ccccc21	none
CNc1c(NS(=O)(=O)c2ccc(F)cc2)c(=O)oc2ccccc12	none
CC12CCC(=O)N1C(C(=O)N1CCN(c3ccccc3)CC1)CS2 (stereo not drawn)	none (no result: CAL PDZ FP-2)
Cc1cc(C)cc(NC(=O)Cn2nnc(C(=O)NCc3ccccc3Cl)c2N)c1	dFosB act-1 40.8 | dFosB act-2 inactive
CN1CCN(c2nc(Nc3ccc(F)cc3)nc(Nc3ccc(F)cc3)n2)CC1	dFosB act-1 40 | dFosB act-2 inactive
O=C(O)CC(NNC(=O)c1ccccc1)C(=O)Nc1ccc([N+](=O)[O-])cc1 (stereo not drawn)	none
COc1ccccc1NC(=O)c1nnn(CC(=O)Nc2cc(C)cc(C)c2)c1N	dFosB act-1 33 | dFosB act-2 inactive
COc1ccccc1NC(=O)NNC(=O)c1ccc2ccccc2c1O	none
Cc1ccc(/C=N/NC(=O)c2cc3c(ccc4ccccc43)o2)o1	dFosB act-1 25 | dFosB act-2 inactive
Cc1nn(C)cc1S(=O)(=O)NCc1ccc2c(c1)OCO2	none
COc1cccc(-c2cc(C(=O)N3CCN(S(=O)(=O)c4ccc(Br)cc4)CC3)[nH]n2)c1	dFosB act-1 75.0 | dFosB act-2 inactive
COc1ccc2c(c1)[nH]c1c(=O)n(/N=C/c3ccc(OC)c(CN4CCCC4)c3)cnc12	dFosB act-1 66 | dFosB act-2 inconclusive
O=C(CCc1nc2ccccc2[nH]1)Nc1ccccc1	none (no result: CAL PDZ FP-2)
O=C(CCc1ccccc1)Nc1nc2n(n1)C(c1ccccc1)CC(=O)N2 (stereo not drawn)	dFosB act-1 27.0 | dFosB act-2 inactive
CCOc1cc(/C=N/N=C(\N)c2nonc2N)cc(Br)c1OCc1cccc2ccccc12	dFosB act-1 41 | dFosB act-2 inactive
